# Assay results: ChEMBL document CHEMBL4118025, “ent-Abietane and Tigliane Diterpenoids from the Roots of Euphorbia fischeriana and Their Inhibitory Effects against Mycobacterium smegmatis” (2017)
# Test system: Mycolicibacterium smegmatis
# Experiment: Antimycobacterial activity against Mycobacterium smegmatis after 24 hrs by microplate alamar blue assay
# Format: functional
# In short: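 Alamar blue viability read-out in 96-well microplates, following an earlier described method; test materials dissolved in DMSO at an initial 0.4 mg/mL; kanamycin positive control at 0.1 mg/mL; M. smegmatis strain preincubated 48 h before incubation with test materials.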
row,SMILES,MIC
1,CC(=O)O[C@@]12C[C@@H](C)[C@@]3(O)[C@@H](C=C(CO[C@@H]4O[C@H](CO)[C@@H](O)[C@H](O)[C@H]4O)C[C@]4(O)C(=O)C(C)=C[C@@H]34)[C@@H]1C2(C)C [FISCHEROSIDES A],> 400 µg/mL
2,CC1=C2C(=C[C@H]3[C@]4(C)CCCC(C)(C)[C@H]4CC[C@]34O[C@H]24)OC1=O,> 400 µg/mL
3,CC1(C)CCC[C@]2(C)[C@@H]1CC[C@@]13O[C@@H]1C1=C(CO)C(=O)O[C@]14O[C@@H]4[C@@H]23,1.5 µg/mL
4,CC1(C)CCC[C@]2(C)[C@@H]1CC[C@@]13O[C@@H]1C1=C(CO)C(=O)OC1=C[C@@H]23,100 µg/mL
5,CC1=C2[C@@H](OC1=O)C(=O)[C@H]1[C@]3(C)CCCC(C)(C)[C@H]3CC[C@@]1(O)[C@H]2O,300 µg/mL
6,CC(=O)O[C@@]12C[C@@H](C)[C@@]3(O)[C@@H](C=C(CO)C[C@]4(O)C(=O)C(C)=C[C@@H]34)[C@@H]1C2(C)C [PROSTRATIN],> 400 µg/mL
7,CC1(C)CCC[C@]2(C)[C@@H]1CCC1=CC3=C(CO)C(=O)O[C@]3(O)[C@H](O)[C@H]12,200 µg/mL
8,CC(=O)O[C@@]12[C@H](O)[C@@H](C)[C@@]3(O)[C@@H](C=C(CO)C[C@]4(O)C(=O)C(C)=C[C@@H]34)[C@@H]1C2(C)C,> 400 µg/mL
9,CC1(C)CCC[C@]2(C)[C@@H]1CC[C@]1(O)[C@H](O)C3=C(CO)C(=O)OC3=C[C@@H]21,> 400 µg/mL
10,CC1(C)C(=O)CC[C@]2(C)[C@@H]1CCC1=CC3=C(CO)C(=O)O[C@@H]3[C@@H](O)[C@H]12,> 400 µg/mL

# Continued, values first:
row,MIC,SMILES
1,> 400 µg/mL,CC(=O)O[C@@]12C[C@@H](C)[C@@]3(O)[C@@H](C=C(C(=O)O)C[C@]4(O)C(=O)C(C)=C[C@@H]34)[C@@H]1C2(C)C
2,> 400 µg/mL,CC(=O)O[C@@]12C[C@@H](C)[C@@]3(O)[C@@H](C=C(CO[C@@H]4O[C@H](CO)[C@@H](OC(=O)c5cc(O)c(O)c(O)c5)[C@H](O)[C@H]4O)C[C@]4(O)C(=O)C(C)=C[C@@H]34)[C@@H]1C2(C)C
3,> 400 µg/mL,CC1(C)CCC[C@]2(C)[C@@H]1C[C@H](O)C1=CC3=C(CO)C(=O)O[C@]3(O)[C@H](O)[C@H]12
4,> 400 µg/mL,CC1=C[C@H]2[C@@]3(O)[C@H](C)CC(=O)[C@@H](C(C)C)[C@@H]3C=C(CO)C[C@]2(O)C1=O
5,> 400 µg/mL,CC(=O)O[C@@]12C[C@@H](C)[C@@]3(O)[C@@H](C=C(C=O)C[C@]4(O)C(=O)C(C)=C[C@@H]34)[C@@H]1C2(C)C
6,> 400 µg/mL,CC1=C2[C@@H](O)[C@@]3(O)CC[C@@H]4C(C)(C)CCC[C@@]4(C)[C@@H]3[C@@H](O)[C@H]2OC1=O
7,10 µg/mL,NC[C@H]1O[C@H](O[C@H]2[C@H](O)[C@@H](O[C@H]3O[C@H](CO)[C@@H](O)[C@H](N)[C@H]3O)[C@H](N)C[C@@H]2N)[C@H](O)[C@@H](O)[C@@H]1O [KANAMYCIN]
8,400 µg/mL,CC1=C2C=C3[C@@H](O)C[C@@H]4C(C)(C)CCC[C@@]4(C)[C@@H]3[C@@H](O)[C@@]2(O)OC1=O
9,> 400 µg/mL,CC(=O)O[C@@]12C[C@](C)(O)[C@H]3[C@@H](C=C(CO)C[C@]4(O)C(=O)C(C)=C[C@@H]34)[C@@H]1C2(C)C
10,> 400 µg/mL,CC(=O)O[C@@]12C[C@@H](C)[C@@]3(O)[C@@H](C=C(CO[C@@H]4O[C@H](CO)[C@@H](O)[C@H](OC(=O)c5cc(O)c(O)c(O)c5)[C@H]4O)C[C@]4(O)C(=O)C(C)=C[C@@H]34)[C@@H]1C2(C)C
11,> 400 µg/mL,CC1(C)C(=O)CC[C@]2(C)[C@@H]1C[C@H](O)C1=CC3=C(CO)C(=O)O[C@@H]3[C@@H](O)[C@H]12
